Tested on: MS2 coat protein
Assay: apparent Kd, MS2 coat protein; higher = weaker binding; RNA-MaP array; FMN 200 µM where present
Procedure, shortened: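 Apparent Kd: the median of filtered binding-curve fits from single clusters. Designs were transcribed on Illumina sequencing-chip clusters by stalled E. coli RNA polymerase and titrated with SNAP-549-labelled MS2 coat protein from 0.7 or 1.5 nM, doubling to 3 µM, in 100 mM Tris-HCl pH 7.5, 80 mM KCl, 4 mM MgCl2, BSA, DTT, yeast tRNA and Tween-20. Each series ran without and then with constant ligand, and green signal was normalised to red-channel RNA signal and control-cluster median Fmax.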

[1] = designed as: OFF switch for flavin mononucleotide, no ligand
[2] = ligand present: flavin mononucleotide, designed as: OFF switch for flavin mononucleotide
[3] = designed as: ON switch for flavin mononucleotide, no ligand
[4] = ligand present: flavin mononucleotide, designed as: ON switch for flavin mononucleotide

Sequence	apparent Kd [1]	apparent Kd [2]	apparent Kd [3]	apparent Kd [4]
AACAUGGCAGAGGAUAUAGGACGCUGGCAUAAACUAGAAGGCUGCACAUGAGGAUCACCCAUGUGUUCCUAAAC	21.7 nM	39.4 nM	–	–
AUGCUUCACACAGGAUAUACAUGAGGAUCACCCAUGUGUCCUACGUAGCUGACACGAGCUACGCGGUAGAAGGGUGUGAAGCAU	18.6 nM	93.7 nM	–	–
AUUUAUAAGUAAGGAUAUCGGUUAUAUUUAAUUCGAGAAGGUACAUGAGGAUCACCCAUGUAAUAAAUAAAUAAAAUUUUUUUU	36.4 nM	28.7 nM	–	–
GCAGACUUGCUGAAGGUGUUCCACAUGAGGAUCACCCAUGUCAAGGAUAUAACGCGUCCGGCCCGUUAGAAGGUGACAGUUUGC	368 nM	229 nM	–	–
UGGUACAUCGGAGGAUAUCAUGUAGACACAUGAGGAUCACCCAUGUCGAUGGAGACAUCGGAGAUUGAGAAGGCCGAUGUACCU	–	–	503 nM	23.3 nM
GUAGCAUACCGAGGAUAUUCAUAUAGGAAACUAACAUGAGGAUCACCCAUGUGGCGAAAGCCUUGGGAGAAGGCGGAAUGCUAC	–	–	408 nM	29.2 nM
CGAGCUGCCAGAGGAUAAUGGACAUGAGGAUCACCCAUGUGUCAGGAUAUGGGUUUCACAUGGACUCAGAAGGGACCAGCCCGA	–	–	107 nM	30.2 nM
CUUCGGGCAGGAUAUGCUGUUUGUGACAUGAGGAUCACCCAUGUGAUGCAGUUUGGGUGUGCAGAAGGGCCUGAGU	54.6 nM	67.2 nM	–	–
UAUAUAUAGUAAGGAUAUGUAUUAAUUUAAUAAACAGAAGGUACUGACAUGAGGAUCACCCAUGUUUUAGUGUGGGCAUGUAGA	98 nM	140 nM	–	–
AGUGUCAUCGAGAAGGCCUCAACAUGAGGAUCACCCAUGUUGCAAAAUGGGAGGAUAUCGCGCGUUAAAAAACGUUUCGUAGCA	–	–	38.3 nM	17.5 nM
GUCAGCUCGUGAGGAUAUACAACACUGCUUCGGCAGUGUAUUAAGAUUACAUGAGGAUCACCCAUGUAGAAGGCACGAGCUGAU	5.01 nM	6.95 nM	–	–
AAAAAACAUGAGGAUCACCCAUGUCAGGAUAUCAUAAAAAAAAAAAAAAAAAAAAAAGUGAGAAGGGACAAAAA	91.7 nM	71.5 nM	–	–
UUAAAUCAUGUAGGAUAUGCAUGGCGAAGCUACGCAGAAGGACAUGAGGAUCACCCAUGUUCAAGCGUCUGAGUACAGAUGCAA	20.9 nM	102 nM	–	–
GUUUCGGGAGGAUAUGCGUGGAUUAUUCUCGUAUGUUGUUUACAUGAGGAUCACCCAUGUAGAAGGUCUGGAGC	193 nM	300 nM	–	–
GUGUACCGAGGAUAUGCUGGAAUCUAGCGAAGCUAGGUUCCACAUGAGGAUCACCCAUGUAGAAGGUGGUACAC	79.9 nM	25.7 nM	–	–
GGAGCGGAAGGAUAUGCUGCGGGAUUGAAUGGAAAGAAAAUACAUGAGGAUCACCCAUGUAGAAGGUCCGUGAA	18.2 nM	54.2 nM	–	–
GGGUAAUAUCGAGGAUAUGUCUAGACACAUGAGGAUCACCCAUGUAUGUGUAUAGAAGGCGAUAUUAACAGCAUGUUACAUGGG	–	–	291 nM	60.5 nM
UCAUUUCAGUAAGGAUAUUAAAUCAUGACGAUACAUGAGGAUCACCCAUGUUAAGAAGGUACUAAUACAAAUAAUGCAUUGUUC	12.8 nM	11.1 nM	–	–
AAAGAACUAGGAUAUACAUGAGGAUCACCCAUGUGCAGCUUAACGGCUCACACCUUAUGUAGAAGGAGUGACCG	16 nM	19.3 nM	–	–
GACAAGGGAGGAUAUGCACAAGGGAUAUCUGACAUGCCGUUACAUGAGGAUCACCCAUGUAGAAGGCCCGAAUA	13.7 nM	35.3 nM	–	–
CUUUGAUGAGGAUAUCGAGGUUAGUACAUGAGGAUCACCCAUGUUAUCCAGGUGUCGGAUCGAGAAGGUAUUGGAC	–	17.5 nM	–	–
AACUAAGUAUUAAUGGUGUCUGACAGAAGGCAAUAGGUUGUGACCGACAUGAGGAUCACCCAUGUUGAGGAUAUGUCUAGCUAC	44.7 nM	308 nM	–	–
GUAGCUAUCGGAGGAUAUUCAUACCGGAAACGGACAUGAGGAUCACCCAUGUGGCGAAAGCCGUGGGAGAAGGCCGAUAGCUAC	–	–	875 nM	43 nM
